Measured values taken from ChEMBL document CHEMBL2157917, “Targeting conserved water molecules: design of 4-aryl-5-cyanopyrrolo[2,3-d]pyrimidine Hsp90 inhibitors using fragment-based screening and structure-based optimization” (Bioorg Med Chem, 2012).
“And” between values parts separate entries of the source, which are not always exact repeats. Identical values can stand only once.

Legend:
[1] = target: Heat shock protein HSP 90-beta (Homo sapiens, UniProt P08238); experiment: Inhibition of fluorescently labeled VER51001 binding to full length human HSP90beta after 30 mins by fluorescence polarization assay
[2] = Binding affinity to HSP90 after 30 mins by ITC assay
Outline: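 Isothermal titration calorimetry at 25 °C with stirring at 1000 rpm. Ligands came from a 20 mM DMSO stock and were run in dialysis buffer with 1% DMSO. Ligand 10 µM in the cell, protein 100–200 µM in the syringe, 8–16 injections at 300 s spacing. One-site fit.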

[3] = Binding affinity to hexa His-tagged HSP90 (9-236 aminoacids) by SPR assay
Outline: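 NTA chip charged with 0.5 mM Ni2+, then 100 nM His-tagged HSP90 captured to about 1500 RU. Running buffer 10 mM HEPES pH 7.4, 150 mM NaCl, EDTA, 0.05% Tween-20, 1% DMSO. Surface was reloaded for each concentration. Double-referenced sensorgrams were fitted globally to a single-step kinetic model.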

[4] = system: BT-474; experiment: Antiproliferative activity against human BT474 cells after 4 days by SRB method; assay type: functional; conditions: BT-474, 96 h
[5] = system: HCT-116; experiment: Antiproliferative activity against human HCT116 cells after 4 days by SRB method; assay type: functional; conditions: HCT-116, 96 h
[6] = system: MDA-MB-468; experiment: Antiproliferative activity against human MDA-MB-468 cells after 4 days by SRB method; assay type: functional; conditions: MDA-MB-468, 96 h
[7] = Tmax in Balb-C mouse kidney at 5 mg/kg, po; assay type: ADME, organism-based; design: dose 5 mg/kg, route oral
[8] = Cmax in Balb-C mouse plasma at 5 mg/kg, po; assay type: ADME, organism-based; design: dose 5 mg/kg, route oral
[9] = system: UGT; experiment: Intrinsic clearance in human liver microsomes assessed as UGT-mediated glucuronidation after 30 mins by LC-MS/MS analysis; assay type: ADME, Microsome; conditions: read-out: CLH
[10] = target: T1, Voltage-gated inwardly rectifying potassium channel KCNH2 (Homo sapiens, UniProt Q12809); experiment: Inhibition of human ERG expressed in HEK293 cells by voltage-clamp method; assay type: cell-based
[11] = target: T1, Voltage-gated inwardly rectifying potassium channel KCNH2; experiment: Displacement of [3H]-dofetilide from human ERG
[12] = system: UGT; experiment: Intrinsic clearance in human liver microsomes assessed as UGT-mediated glucuronidation extraction ratio after 30 mins by LC-MS/MS analysis; assay type: ADME, Microsome; conditions: read-out: ERH
[13] = Tmax in Balb-C mouse plasma at 5 mg/kg, po; assay type: ADME, organism-based; design: dose 5 mg/kg, route oral
[14] = AUC (0 to 2 hrs ) in Balb-C mouse plasma at 5 mg/kg, po; assay type: ADME, organism-based; design: time < 2 hr, dose 5 mg/kg, route oral
[15] = AUC (0 to 2 hrs ) in Balb-C mouse kidney at 5 mg/kg, po; assay type: ADME, organism-based; design: time < 2 hr, dose 5 mg/kg, route oral
[16] = Cmax in Balb-C mouse kidney at 5 mg/kg, po; assay type: ADME, organism-based; design: dose 5 mg/kg, route oral
[17] = Ratio of drug level in kidney to plasma of Balb-C mouse at 5 mg/kg, po; assay type: ADME, organism-based; design: dose 5 mg/kg, route oral
[18] = Half life in Balb-C mouse muscle at 5 mg/kg, po; assay type: ADME, organism-based, Muscle tissue; design: dose 5 mg/kg, route oral
[19] = Cmax in Balb-C mouse muscle at 5 mg/kg, po; assay type: ADME, organism-based, Muscle tissue; design: dose 5 mg/kg, route oral
[20] = AUC (0 to infinity) in Balb-C mouse kidney at 5 mg/kg, po; assay type: ADME, organism-based; design: time infinity, dose 5 mg/kg, route oral
[21] = AUC (0 to infinity) in Balb-C mouse muscle at 5 mg/kg, po; assay type: ADME, organism-based, Muscle tissue; design: time infinity, dose 5 mg/kg, route oral
[22] = Tmax in Balb-C mouse muscle at 5 mg/kg, po; assay type: ADME, organism-based, Muscle tissue; design: dose 5 mg/kg, route oral
[23] = AUC (0 to infinity) in Balb-C mouse plasma at 5 mg/kg, po; assay type: ADME, organism-based; design: time infinity, dose 5 mg/kg, route oral
[24] = Half life in Balb-C mouse plasma at 5 mg/kg, po; assay type: ADME, organism-based; design: dose 5 mg/kg, route oral
[25] = Ratio of drug level in muscle to plasma of Balb-C mouse at 5 mg/kg, po; assay type: ADME, organism-based; design: dose 5 mg/kg, route oral
[26] = Half life in Balb-C mouse kidney at 5 mg/kg, po; assay type: ADME, organism-based; design: dose 5 mg/kg, route oral

Heat shock protein HSP 90-beta, sequence (P08238 whole entry): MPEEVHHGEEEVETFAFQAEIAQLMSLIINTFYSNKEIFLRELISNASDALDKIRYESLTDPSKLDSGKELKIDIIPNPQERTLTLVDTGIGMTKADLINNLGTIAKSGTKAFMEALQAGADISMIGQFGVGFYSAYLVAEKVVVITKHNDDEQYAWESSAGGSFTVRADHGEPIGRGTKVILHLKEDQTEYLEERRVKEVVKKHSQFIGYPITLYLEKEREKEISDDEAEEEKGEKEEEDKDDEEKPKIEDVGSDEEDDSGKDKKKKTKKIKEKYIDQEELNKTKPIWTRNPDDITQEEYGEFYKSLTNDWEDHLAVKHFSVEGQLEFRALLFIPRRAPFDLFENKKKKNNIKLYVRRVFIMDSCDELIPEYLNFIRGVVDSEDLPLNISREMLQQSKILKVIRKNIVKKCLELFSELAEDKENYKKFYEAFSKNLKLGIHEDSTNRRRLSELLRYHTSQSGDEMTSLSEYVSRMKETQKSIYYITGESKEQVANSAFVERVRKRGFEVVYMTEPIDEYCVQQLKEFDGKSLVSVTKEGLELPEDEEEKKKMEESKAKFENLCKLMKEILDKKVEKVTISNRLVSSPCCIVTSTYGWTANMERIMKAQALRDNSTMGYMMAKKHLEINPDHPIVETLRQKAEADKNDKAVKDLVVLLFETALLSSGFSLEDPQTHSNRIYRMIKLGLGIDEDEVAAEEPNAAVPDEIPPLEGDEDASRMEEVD
T1 sequence (Q12809 whole entry): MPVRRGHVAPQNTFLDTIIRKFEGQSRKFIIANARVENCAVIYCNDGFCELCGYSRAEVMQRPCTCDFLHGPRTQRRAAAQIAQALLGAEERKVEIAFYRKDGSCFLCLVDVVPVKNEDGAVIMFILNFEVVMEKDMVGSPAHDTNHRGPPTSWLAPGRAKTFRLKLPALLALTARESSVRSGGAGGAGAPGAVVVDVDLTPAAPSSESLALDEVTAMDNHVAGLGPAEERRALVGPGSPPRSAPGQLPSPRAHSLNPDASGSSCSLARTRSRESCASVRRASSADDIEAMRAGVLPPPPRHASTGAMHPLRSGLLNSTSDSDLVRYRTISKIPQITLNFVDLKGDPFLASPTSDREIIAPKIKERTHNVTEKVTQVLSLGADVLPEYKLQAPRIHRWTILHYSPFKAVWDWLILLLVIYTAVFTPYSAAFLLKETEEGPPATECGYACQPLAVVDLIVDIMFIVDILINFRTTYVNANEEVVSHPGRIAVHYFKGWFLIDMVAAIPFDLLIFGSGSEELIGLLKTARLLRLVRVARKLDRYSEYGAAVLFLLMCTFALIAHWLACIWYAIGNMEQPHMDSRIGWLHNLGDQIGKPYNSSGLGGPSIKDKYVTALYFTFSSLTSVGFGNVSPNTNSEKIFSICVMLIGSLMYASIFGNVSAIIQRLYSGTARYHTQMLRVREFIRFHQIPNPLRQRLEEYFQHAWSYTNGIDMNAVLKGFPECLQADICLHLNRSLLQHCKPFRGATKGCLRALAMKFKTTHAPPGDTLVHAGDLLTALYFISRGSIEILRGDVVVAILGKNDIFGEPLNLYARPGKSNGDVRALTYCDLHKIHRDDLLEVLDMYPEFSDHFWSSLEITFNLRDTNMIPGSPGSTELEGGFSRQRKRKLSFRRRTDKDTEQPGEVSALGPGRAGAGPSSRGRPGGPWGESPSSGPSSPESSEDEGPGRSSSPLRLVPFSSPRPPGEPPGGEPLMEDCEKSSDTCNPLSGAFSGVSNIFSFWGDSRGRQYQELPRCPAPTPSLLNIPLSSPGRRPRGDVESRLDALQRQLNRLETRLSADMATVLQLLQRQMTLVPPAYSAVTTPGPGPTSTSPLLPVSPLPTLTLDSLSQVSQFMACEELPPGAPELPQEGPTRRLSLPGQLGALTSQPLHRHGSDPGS

| Structure (SMILES) | Ki [1] [nM] | Kd [3] [µM] | GI50 [4] [nM] | GI50 [5] [nM] | GI50 [6] [nM] | also measured |
| --- | --- | --- | --- | --- | --- | --- |
| COc1cc(Cl)c(-c2nc(SCC(=O)N(C)C)nc3[nH]cc(C#N)c23)cc1OC | < 1 | – | 34 | 32 | 30 | half-life [18]: 144 min; Cmax [19]: 158 nM and 68 ng/mL; Tmax [7]: 15 min; Cmax [8]: 553 nM and 239 ng/mL; AUC(0-inf) [20]: 6920 ng·h/mL; AUC(0-inf) [21]: 231 ng·h/mL; Tmax [22]: 15 min; microsomal CLint [9]: 4 µL/min/mg; IC50 [10]: > 30 µM; IC50 [11]: > 30 µM; Tmax [13]: 15 min; Kd [2]: < 3 nM; AUC(0-inf) [23]: 297 ng·h/mL; half-life [24]: 84 min; Cmax [16]: 12.5 µM and 5390 ng/mL; Kp [17]: 23.3; Kp [25]: 0.8; half-life [26]: 72 min |
| COc1cc(Cl)c(-c2nc(SCC(=O)NC3CC3)nc3[nH]cc(C#N)c23)cc1OC | < 1 | – | 69 | 60 | 62 | – |
| CCN(CC)CCSc1nc(-c2cc(OC)c(Cl)cc2Cl)c2c(C#N)c[nH]c2n1 | < 1 | – | 72 | – | – | – |
| COc1cc(Cl)c(-c2nc(SCC(=O)NC3CC3)nc3[nH]cc(C#N)c23)cc1O | < 1 | – | 102 | 1160 | 236 | – |
| CSc1nc(-c2ccc(C#N)cc2)c2c(C#N)c[nH]c2n1 | 204 | 1.22 | – | – | – | – |
| COc1cc(Cl)c(-c2nc(SCC(=O)NC(C)C)nc3[nH]cc(C#N)c23)cc1OC | < 1 | – | 81 | 81 | 102 | – |
| COc1cc(Cl)c(-c2nc(SC(C)C)nc3[nH]cc(C#N)c23)cc1OCCN1CCC(F)(F)C1 | 172 | – | 388 | – | – | – |
| CCNC(=O)CSc1nc(-c2cc(OCC)c(OC)cc2Cl)c2c(C#N)c[nH]c2n1 | < 1 | – | 44 | 40 | 64 | – |
| CNc1nc(-c2ccc(F)cc2C)c2c(C#N)c[nH]c2n1 | 4070 | 4.26 | – | – | – | Kd [2]: 3690 nM |
| CCN(CC)CCOc1cc(-c2nc(SC)nc3[nH]cc(C#N)c23)c(Cl)cc1Cl | 2 | – | 31 | – | – | – |
| COc1cc(Cl)c(-c2nc(SC)nc3[nH]cc(C#N)c23)cc1OCCN1CC[C@H](F)C1 | 3 | – | 31 | – | – | – |

Now from value to molecule, other results behind:

| Ki [1] [nM] | Kd [3] [µM] | GI50 [4] [nM] | GI50 [5] [nM] | GI50 [6] [nM] | Structure (SMILES) | also measured |
| --- | --- | --- | --- | --- | --- | --- |
| 2830 | 1.88 | – | – | – | Cc1ccc(-c2ncnc3[nH]cc(C#N)c23)c(C)c1 | Kd [2]: 1620 nM |
| 2 | – | 141 | 42 | 59 | CCNC(=O)CSc1nc(-c2cc(OC)c(OC)cc2Cl)c2c(C#N)c[nH]c2n1 | – |
| < 1 | – | 20 | 131 | 23 | COc1cc(Cl)c(-c2nc(SCC(=O)N(C)C)nc3[nH]cc(C#N)c23)cc1O | Tmax [7]: 30 min; Cmax [8]: 25 nM and 11 ng/mL; microsomal CLint [9]: 73 µL/min/mg; IC50 [10]: > 30 µM; IC50 [11]: > 30 µM; hepatic extraction ratio at 0.5 h [12]: 0.8; Tmax [13]: 15 min; AUC(0-t) at 2 h [14]: 16 ng·h/mL; AUC(0-t) at 2 h [15]: 41 ng·h/mL; Cmax [16]: 31 ng/mL and 72 nM; Kp [17]: 2.6 |
| 2640 | 55 | – | – | – | CSc1nc(-c2ccc(C)cc2C)c2c(C(F)(F)F)c[nH]c2n1 | – |
| 661 | > 20 | – | – | – | CSc1nc(-c2ccc(Cl)cc2C)c2nc[nH]c2n1 | – |
| 5 | – | 136 | 98 | 178 | COc1cc(Cl)c(-c2nc(SCC(=O)NCCF)nc3[nH]cc(C#N)c23)cc1OC | – |
| < 1 | – | 84 | 65 | 77 | CCOc1cc(-c2nc(SCC(=O)NC(C)C)nc3[nH]cc(C#N)c23)c(Cl)cc1OC | – |
| > 50000 | > 100 | – | – | – | CSc1nc(-c2ccc(C)cc2C)c2c(C3CC3)c[nH]c2n1 | – |
| < 1 | – | 128 | 117 | 152 | COc1cc(Cl)c(-c2nc(SCC(=O)NC(C)(C)C)nc3[nH]cc(C#N)c23)cc1O | – |
| < 1 | – | 121 | 50 | 84 | COc1cc(Cl)c(-c2nc(SCC(=O)NC(C)(C)C)nc3[nH]cc(C#N)c23)cc1OC | – |
| < 1 | – | 45 | 153 | 124 | COc1cc(Cl)c(-c2nc(SCC(=O)NCC(F)(F)F)nc3[nH]cc(C#N)c23)cc1OC | – |
| > 200000 | > 100 | – | – | – | CSc1nc(-c2ccc(F)cc2C)c2c(C(N)=O)c[nH]c2n1 | – |
